The nature of this test: Cytotoxicity against human PC3M cells by MTT assay. The format is functional, cell-based. The note with it: PC-3M. A digest of the protocol:
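Human metastatic prostate PC-3M cells seeded at 2000/well, recovered overnight; serial drug dilutions in medium added in quadruplicate, DMSO as negative and doxorubicin as positive control. Incubated about 40 h at 37 °C, 5% CO2, then MTT 0.4 mg/mL for 4 h; medium removed, DMSO added, absorbance read at 650 nm. Percent inhibition plotted to derive IC50.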
In general terms: Formazan colour is commonly taken as a measure of viable cells.

Consider 10 compounds from ChEMBL document CHEMBL1141444, “Sorbifolivaltrates A-D, diene valepotriates from Valeriana sorbifolia(1)” (J Nat Prod, 2007).

Turning to `CC(=O)O[C@H]1C=C2C(COC(=O)CC(C)C)=CO[C@@H](OC(=O)CC(C)C)[C@@H]2[C@@]12CO2`, the midpoint of inhibition, the IC50, lay at 3.1 µM.
Take `CC(=O)OCC1=CO[C@@H](OC(=O)C=C(C)C)[C@H]2C1=C[C@H](OC(=O)CC(C)C)[C@]2(O)COC(=O)CC(C)C`: half-maximal inhibition (IC50) was put at 8.9 µM.
The result for `CCC(C)CC(=O)O[C@H]1C=C2C(COC(C)=O)=CO[C@@H](OC(=O)C=C(C)C)[C@@H]2[C@@]1(O)COC(=O)CC(C)C` (stereo not given in full) reads 7.3 µM; that for `CCC(C)CC(=O)O[C@H]1C=C2C(COC(C)=O)=CO[C@@H](OC(=O)C=C(C)C)[C@@H]2[C@@]12CO2` (stereo not given in full), 12.2 µM; that for `CC(C)CC(=O)OCC1=CO[C@@H](OC(=O)CC(C)(C)O)[C@H]2C1=C[C@H](OC(=O)CC(C)C)[C@]2(O)COC(=O)CC(C)C`, 8.9 µM.
As to `CC(=O)OCC1=CO[C@@H](OC(=O)C=C(C)C)[C@H]2C1=C[C@H](OC(=O)CC(C)C)[C@]21CO1`, the half-maximal inhibitory concentration (IC50) (commonly the midpoint of a concentration-inhibition curve) is 20 µM.
Compound `CC(=O)OCC1=CO[C@@H](OC(=O)CC(C)(C)O)[C@H]2C1=C[C@H](OC(=O)CC(C)C)[C@]2(O)COC(=O)CC(C)C` had an IC50 of 11.1 µM.
For the compound `CC(C)=CC(=O)O[C@@H]1OC=C(COC(=O)CC(C)C)C2=C[C@H](OC(=O)CC(C)C)[C@]3(CO3)[C@H]21`, the IC50 amounted to 2.6 µM.
The compound `COc1cccc2c1C(=O)c1c(O)c3c(c(O)c1C2=O)C[C@@](O)(C(=O)CO)C[C@@H]3O[C@H]1C[C@H](N)[C@H](O)[C@H](C)O1` [DOXORUBICIN] gave an IC50 of 1.26 µM.
With `CC(=O)OCC1=CO[C@@H](OC(=O)CC(C)C)[C@H]2C1=C[C@H](OC(=O)CC(C)C)[C@]21CO1` [VALTRATE], the IC50 stood at 1.7 µM.
